Columns and labels:
[1] = tested on: Histoplasma capsulatum; assay: Antifungal activity against Histoplasma capsulatum RNSH Hi-70 1/2 assessed as growth inhibition by agar dilution method; assay type: functional
[2] = tested on: Escherichia coli; assay: Antibacterial activity against Escherichia coli 114 assessed as growth inhibition after 24 hrs by dilution tube method; assay type: functional; conditions: Escherichia coli, 114, 24 h
Outline: (§1)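 Broth tube dilution in Tryptone Soya Broth, duplicate tubes at each concentration. MIC (μg/ml) was the highest dilution preventing visible growth. Nitrofurantoin run under the same conditions.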

[3] = tested on: Candida albicans; assay: Antifungal activity against Candida albicans SKF 2270 assessed as growth inhibition by agar dilution method; assay type: functional
[4] = tested on: Pseudomonas aeruginosa; assay: Antibacterial activity against Pseudomonas aeruginosa ATCC 10145 assessed as growth inhibition after 24 hrs by dilution tube method; assay type: functional; conditions: ATCC 10145, 24 h; outline: as §1
[5] = tested on: Mycobacterium tuberculosis; assay: Antibacterial activity against Mycobacterium tuberculosis H37Rv assessed as growth inhibition by serial dilution method; assay type: functional
Outline: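 M. tuberculosis H37Rv maintained on Lowenstein–Jensen medium; tested in Youman's medium by serial dilution.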

[6] = tested on: Klebsiella pneumoniae; assay: Antibacterial activity against Klebsiella pneumoniae ATCC 10031 assessed as growth inhibition after 24 hrs by dilution tube method; assay type: functional; conditions: ATCC 10031, 24 h; outline: as §1
[7] = tested on: Enterococcus faecalis; assay: Antibacterial activity against Streptococcus faecalis ATCC 10541 assessed as growth inhibition after 24 hrs by dilution tube method; assay type: functional; conditions: ATCC 10541, 24 h; outline: as §1
[8] = tested on: Salmonella typhi; assay: Antibacterial activity against Salmonella typhi 115 assessed as growth inhibition after 24 hrs by dilution tube method; assay type: functional, Salmonella enterica subsp. enterica serovar Typhi; conditions: Salmonella enterica, 115, 24 h
Outline: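 Dilution tube method in Tryptone Soya Broth; MIC (μg/ml) taken as highest dilution preventing visible growth; duplicates at every concentration; nitrofurantoin reference run under same conditions.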

[9] = tested on: Agrobacterium tumefaciens; assay: Antibacterial activity against Agrobacterium tumefaciens NRRL B-36 assessed as growth inhibition after 24 hrs by dilution tube method; assay type: functional; conditions: NRRL B-36, 24 h; outline: as §1
[10] = tested on: Staphylococcus aureus; assay: Antibacterial activity against Staphylococcus aureus ATCC 6538 assessed as growth inhibition after 24 hrs by dilution tube method; assay type: functional; conditions: ATCC 6538, 24 h; outline: as §1
[11] = tested on: Microsporum canis; assay: Antifungal activity against Microsporum canis VM-200 USPHS assessed as growth inhibition by agar dilution method; assay type: functional
[12] = tested on: Nannizzia gypsea; assay: Antifungal activity against Microsporum gypseum 153 CSTM assessed as growth inhibition by agar dilution method; assay type: functional
[13] = tested on: Trichophyton rubrum; assay: Antifungal activity against Trichophyton rubrum 252 CSTM assessed as growth inhibition by agar dilution method; assay type: functional
[14] = tested on: Cryptococcus neoformans; assay: Antifungal activity against Cryptococcus neoformans 103 assessed as growth inhibition by agar dilution method; assay type: functional
[15] = tested on: Trichophyton mentagrophytes; assay: Antifungal activity against Trichophyton mentagrophytes A-280 USPHS assessed as growth inhibition by agar dilution method; assay type: functional

Row | Structure (SMILES) | MIC [1] [µg/mL] | MIC [2] [µg/mL] | MIC [3] [µg/mL] | MIC [4] [µg/mL] | MIC [5] [µg/mL] | MIC [6] [µg/mL] | MIC [7] [µg/mL] | MIC [8] [µg/mL] | MIC [9] [µg/mL] | MIC [10] [µg/mL] | MIC [11] [µg/mL] | MIC [12] [µg/mL] | MIC [13] [µg/mL] | MIC [14] [µg/mL] | MIC [15] [µg/mL]
1 | Cc1cc(OCCCCCCCC[N+](C)(C)Cc2ccc([N+](=O)[O-])o2)c(C(C)C)cc1Cl.[Br-] | > 200 | > 200 | > 200 | 1 | 7.5 | 2 | 3 | > 200 | 4 | 2 | > 200 | > 200 | > 200 | 4 | > 200
2 | C[N+](C)(CCCOc1c(Br)cc(Br)cc1Br)Cc1ccc(Br)o1.[Br-] | > 200 | > 200 | > 200 | 4 | 10 | 7.5 | 25 | 100 | 50 | 10 | > 200 | > 200 | > 200 | 50 | > 200
3 | Cc1cc(OCCCCCCC[N+](C)(C)Cc2ccc(Br)o2)c(C(C)C)cc1Cl.[Br-] | > 200 | > 200 | 50 | 3 | 7.5 | 7.5 | 7.5 | > 200 | 7.5 | 10 | > 200 | > 200 | > 200 | 25 | > 200
4 | C[N+](C)(CCCCCCCCCCCCCCOc1c(Br)cc(Br)cc1Br)Cc1ccc(Br)o1.Cc1ccc(S(=O)(=O)[O-])cc1 | > 200 | > 200 | > 200 | 50 | 200 | 100 | 100 | 200 | 200 | 100 | 200 | > 200 | > 200 | 200 | > 200
5 | Cc1cc(OCCCCCCCCCCCC[N+](C)(C)Cc2ccc([N+](=O)[O-])o2)c(C(C)C)cc1Cl.Cc1ccc(S(=O)(=O)[O-])cc1 | > 200 | > 200 | > 200 | 50 | 100 | 200 | 200 | > 200 | > 200 | 200 | > 200 | > 200 | > 200 | 100 | > 200
6 | C[N+](C)(CCCCOc1c(Br)cc(Br)cc1Br)Cc1ccc([N+](=O)[O-])o1.[Br-] | 50 | > 200 | > 200 | 8 | 25 | 10 | 50 | > 200 | 50 | 25 | > 200 | > 200 | > 200 | 50 | > 200
7 | Cc1cc(OCCCCCCCCCCCCCC[N+](C)(C)Cc2ccc(Br)o2)c(C(C)C)cc1Cl.Cc1ccc(S(=O)(=O)[O-])cc1 | > 200 | > 200 | > 200 | 200 | > 200 | 200 | > 200 | > 200 | > 200 | > 200 | > 200 | > 200 | > 200 | > 200 | > 200
8 | C[N+](C)(CCOc1ccc(Cl)cc1Cl)Cc1ccc(Br)o1.[Br-] | > 200 | > 200 | > 200 | 50 | > 200 | 100 | > 200 | > 200 | > 200 | 100 | > 200 | > 200 | > 200 | > 200 | > 200
9 | C[N+](C)(CCCCCCCCCCCCOc1c(Br)cc(Br)cc1Br)Cc1ccc(Br)o1.[Br-] | > 200 | > 200 | > 200 | 50 | 100 | 200 | 200 | > 200 | > 200 | 200 | 200 | > 200 | > 200 | 200 | > 200
10 | Cc1ccc(C[N+](C)(C)CCCCCCOc2c(Br)cc(Br)cc2Br)o1.[Br-] | 75 | > 200 | > 200 | 2.5 | 10 | 5 | 7.5 | 75 | 25 | 5 | > 200 | > 200 | > 200 | 10 | > 200
11 | Cc1ccc(C[N+](C)(C)CCCCCOc2c(Br)cc(Br)cc2Br)o1.[Br-] | 100 | > 200 | > 200 | 5 | 5 | 5 | 25 | 100 | 25 | 7.5 | > 200 | > 200 | > 200 | 25 | > 200
12 | Cc1cc(OCCC[N+](C)(C)Cc2ccc([N+](=O)[O-])o2)c(C(C)C)cc1Cl.[Br-] | > 200 | > 200 | > 200 | 2 | > 200 | 5 | 25 | 100 | 25 | 25 | > 200 | > 200 | > 200 | > 200 | > 200
13 | Cc1cc(OCC[N+](C)(C)Cc2ccc([N+](=O)[O-])o2)c(C(C)C)cc1Cl.Cc1ccc(S(=O)(=O)[O-])cc1 | > 200 | > 200 | > 200 | 25 | 50 | 25 | 200 | > 200 | 100 | 100 | > 200 | > 200 | > 200 | 100 | > 200

— ChEMBL document CHEMBL3244174, “Synthesis and biological activity of some new furan quaternary salts” (J Med Chem, 1977)
